In ChEMBL document CHEMBL4334524, “Discovery of Highly Polar β-Homophenylalanine Derivatives as Nonsystemic Intestine-Targeted Dipeptidyl Peptidase IV Inhibitors” (J Med Chem, 2019):
Activity calls are given as the source filed them. The calls are words filed in the database; no cut-off is given here.

Assays:
[1] = Apparent permeability from apical to basolateral side in human Caco2 cells at 20 uM incubated for […] by LC-MS/MS analysis; assay type: ADME, cell-based; conditions: Caco-2
[2] = Apparent permeability from basolateral to apical side in human Caco2 cells at 20 uM incubated for […] by LC-MS/MS analysis; assay type: ADME, cell-based; conditions: Caco-2
Mus musculus [3] = test: Inhibition of jejunum DPP4 in BALB/c mouse at 30 mg/kg, po after 8 hrs using Gly-Pro-7-AMC substrate by fluorescence based assay; assay type: functional, organism-based
Procedure, shortened: (§1)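 Mice were dosed orally at 30 mg/kg and intestinal DPPIV activity was measured 8 h later in three intestinal segments. Activity is expressed relative to a vehicle control group, with n = 6 per group. Data are mean ± SEM, compared with control by Student's t-test.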

Mus musculus [4] = test: Inhibition of ileum DPP4 in BALB/c mouse at 30 mg/kg, po after 8 hrs using Gly-Pro-7-AMC substrate by fluorescence based assay; assay type: functional, organism-based; procedure, shortened: as §1
Mus musculus [5] = test: Inhibition of colon DPP4 in BALB/c mouse at 30 mg/kg, po after 8 hrs using Gly-Pro-7-AMC substrate by fluorescence based assay; assay type: functional, organism-based; procedure, shortened: as §1
[6] = Stability in human intestinal S9 fractions assessed as phase I and phase II enzymes-mediated generation of systemic metabolites at 0.1 uM incubated at 37 degC for 10 mins by LC-MS/MS analysis; assay type: ADME, subcellular, Intestine, S9 fraction; conditions: s9, 10 min
[7] = Stability in mouse intestinal S9 fractions assessed as phase I and phase II enzymes-mediated generation of systemic metabolites at 0.1 uM incubated at 37 degC for 10 mins by LC-MS/MS analysis; assay type: ADME, subcellular, Intestine, S9 fraction; conditions: s9, 10 min
Dipeptidyl peptidase 4 = Dipeptidyl peptidase 4 (Mus musculus, UniProt P28843); test: Inhibition of DPP4 in C57BL/6 mouse serum pre-incubated for 5 mins followed by Gly-Pro-7-AMC substrate addition by fluorescence based assay; assay type: cell-free
[8] = Solubility in pH 6.8 buffer by nephelometry; assay type: physicochemical
[9] = Solubility in pH 7.4 buffer by nephelometry; assay type: physicochemical
[10] = Solubility in pH 7.0 buffer by nephelometry; assay type: physicochemical
[11] = Efflux ratio in human Caco2 cells at 20 uM incubated for […] by LC-MS/MS analysis; assay type: ADME, cell-based; conditions: Caco-2
[12] = Selectivity index, ratio of IC50 for recombinant human DPP8 to IC50 for inhibition of DPP4 in C57BL/6 mouse serum
[13] = Selectivity index, ratio of IC50 for recombinant human DPP9 to IC50 for inhibition of DPP4 in C57BL/6 mouse serum
HepG2 = test: Cytotoxicity in human HepG2 cells assessed as reduction in cell viability up to 200 uM incubated for 24 hrs by MTT assay; assay type: cell-based; conditions: hepg2, 24 h
HEK293 = test: Cytotoxicity in HEK293 cells assessed as reduction in cell viability up to 200 uM incubated for 24 hrs by MTT assay; assay type: cell-based; conditions: human, hek293, 24 h
Hepatocyte = test: Cytotoxicity in mouse primary hepatocytes assessed as reduction in cell viability up to 200 uM incubated for 24 hrs by MTT assay; assay type: cell-based
[14] = Toxicity in ICR mouse assessed as mouse survival at 1000 mg/kg, po administered as single dose after 4 days; conditions: in vivo, 96 h
[15] = Toxicity in ICR mouse assessed as effect on body weight at 1000 mg/kg, po administered as single dose after 4 days; conditions: in vivo, 96 h
[16] = Toxicity in ICR mouse assessed as effect on clinical parameters at 1000 mg/kg, po administered as single dose after 4 days; conditions: in vivo, 96 h
[17] = Toxicity in ICR mouse assessed as effect on behavioral parameters at 1000 mg/kg, po administered as single dose after 4 days; conditions: in vivo, 96 h

Sequence of Dipeptidyl peptidase 4 (P28843 whole entry): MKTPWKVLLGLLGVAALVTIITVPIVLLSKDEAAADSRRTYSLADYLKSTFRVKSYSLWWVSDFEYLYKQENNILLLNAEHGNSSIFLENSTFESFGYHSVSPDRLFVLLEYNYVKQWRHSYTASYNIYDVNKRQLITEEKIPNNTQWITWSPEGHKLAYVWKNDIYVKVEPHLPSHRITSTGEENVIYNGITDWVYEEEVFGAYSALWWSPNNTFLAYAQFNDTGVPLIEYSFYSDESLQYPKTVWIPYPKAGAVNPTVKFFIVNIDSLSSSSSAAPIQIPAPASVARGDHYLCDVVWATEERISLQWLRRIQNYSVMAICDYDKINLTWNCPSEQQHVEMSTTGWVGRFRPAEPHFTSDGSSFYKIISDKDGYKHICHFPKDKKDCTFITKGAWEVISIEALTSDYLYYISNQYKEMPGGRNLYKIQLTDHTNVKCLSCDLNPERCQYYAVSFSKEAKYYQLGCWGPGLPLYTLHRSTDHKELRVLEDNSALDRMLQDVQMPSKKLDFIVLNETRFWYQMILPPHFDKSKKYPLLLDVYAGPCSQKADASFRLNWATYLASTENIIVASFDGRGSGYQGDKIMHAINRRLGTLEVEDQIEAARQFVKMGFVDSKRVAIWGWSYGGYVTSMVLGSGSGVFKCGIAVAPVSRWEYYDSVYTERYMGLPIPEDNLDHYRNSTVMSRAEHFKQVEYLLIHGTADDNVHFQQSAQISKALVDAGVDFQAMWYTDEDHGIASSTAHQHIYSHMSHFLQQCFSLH

Question: Which results are given for `N[C@@H](CC(=O)N1CCn2c(nnc2C(F)(F)F)C1)Cc1cc(F)c(F)cc1F` [SITAGLIPTIN]?
Answer: Papp A→B at […], 20 µM [1]: 0.25 ×10⁻⁶ cm/s; Papp B→A at […], 20 µM [2]: 12.2 ×10⁻⁶ cm/s; inhibition (Mus musculus [3]): Active; inhibition (Mus musculus [4]): Active; inhibition (Mus musculus [5]): Active

Question: What does the source list for `O=c1ccc2ccc(O)cc2o1` [UMBELLIFERONE]?
Answer: Stability [6]: Unstable; Stability [7]: Unstable

Question: With `C[C@]12CC[C@H]3[C@@H](CCC4=CC(=O)CC[C@@]43C)[C@@H]1CC[C@@H]2O` [TESTOSTERONE] as the molecule, how does the Stability [6] read?
Answer: Unstable

Question: And the Stability [7]?
Answer: Unstable

Question: What does the source list for `N[C@@H](CC(=O)NC1(c2nc3ccc(OCCCCCC(=O)NCCS(=O)(=O)O)cc3s2)CCS(=O)(=O)CC1)Cc1cc(F)c(F)cc1F.O=C(O)C(F)(F)F`?
Answer: IC50 (Dipeptidyl peptidase 4): 2 nM; solubility kinetic [8]: 20 to 50 µM; solubility kinetic [9]: > 50 µM; solubility kinetic [10]: > 50 µM; Papp A→B at […], 20 µM [1]: 0.002 ×10⁻⁶ cm/s; Papp B→A at […], 20 µM [2]: 0.59 ×10⁻⁶ cm/s; efflux ratio at […], 20 µM [11]: 295

Question: With `N[C@@H](CC(=O)NC1(c2nc3ccc(OCC(=O)NC[C@H](O)[C@@H](O)[C@@H](O)[C@H](O)CO)cc3s2)CCS(=O)(=O)CC1)Cc1cc(F)c(F)cc1F.O=C(O)C(F)(F)F` as the molecule, how does the IC50 (Dipeptidyl peptidase 4) read?
Answer: 2.2 nM

Question: And the solubility kinetic [8]?
Answer: > 50 µM

Question: What about the solubility kinetic [9] of the same molecule?
Answer: > 50 µM

Question: What about the solubility kinetic [10] of the same molecule?
Answer: > 50 µM

Question: And the Papp A→B at […], 20 µM [1]?
Answer: 0.02 ×10⁻⁶ cm/s

Question: What about the Papp B→A at […], 20 µM [2] of the same molecule?
Answer: 0.001 ×10⁻⁶ cm/s

Question: And the efflux ratio at […], 20 µM [11]?
Answer: 0.05

Question: Which IC50 (Dipeptidyl peptidase 4) does the source give for `C[N+](C)(C)CCNC(=O)CCCCCCCCCCCOc1ccc2nc(C3(NC(=O)C[C@H](N)Cc4cc(F)c(F)cc4F)CCS(=O)(=O)CC3)sc2c1` here?
Answer: 116 nM

Question: Which IC50 (Dipeptidyl peptidase 4) does the source give for `N[C@@H](CC(=O)NC1(c2nc3ccc(OCC(=O)NCCS(=O)(=O)O)cc3s2)CCS(=O)(=O)CC1)Cc1cc(F)c(F)cc1F.O=C(O)C(F)(F)F` here?
Answer: 1.1 nM

Question: And the solubility kinetic [8]?
Answer: > 50 µM

Question: What about the solubility kinetic [9] of the same molecule?
Answer: > 50 µM

Question: What about the solubility kinetic [10] of the same molecule?
Answer: > 50 µM

Question: And the Papp A→B at […], 20 µM [1]?
Answer: 0.04 ×10⁻⁶ cm/s

Question: What about the Papp B→A at […], 20 µM [2] of the same molecule?
Answer: 0.01 ×10⁻⁶ cm/s

Question: What about the efflux ratio at […], 20 µM [11] of the same molecule?
Answer: 0.3

Question: And the Stability [6]?
Answer: Stable

Question: What about the Stability [7] of the same molecule?
Answer: Stable

Question: What about the inhibition (Mus musculus [3]) of the same molecule?
Answer: Active

Question: And the inhibition (Mus musculus [4])?
Answer: Active

Question: And the inhibition (Mus musculus [5])?
Answer: Active

Question: And the Ratio IC50 [12]?
Answer: > 2000

Question: And the Ratio IC50 [13]?
Answer: > 2000

Question: What about the Activity (HepG2) of the same molecule?
Answer: Non-Toxic

Question: And the Activity (HEK293)?
Answer: Non-Toxic

Question: And the Activity (Hepatocyte)?
Answer: Non-Toxic

Question: What about the Activity [14] of the same molecule?
Answer: Non-Toxic

Question: And the Activity [15]?
Answer: Non-Toxic

Question: What about the Activity [16] of the same molecule?
Answer: Non-Toxic

Question: What about the Activity [17] of the same molecule?
Answer: Non-Toxic

Question: What does the source list for `C[N+](C)(C)CCNC(=O)CCCCCOc1ccc2nc(C3(NC(=O)C[C@H](N)Cc4cc(F)c(F)cc4F)CCS(=O)(=O)CC3)sc2c1.O=C(O)C(F)(F)F.O=C([O-])C(F)(F)F`?
Answer: IC50 (Dipeptidyl peptidase 4): 3 nM; solubility kinetic [8]: > 50 µM; solubility kinetic [9]: > 50 µM; solubility kinetic [10]: > 50 µM; Papp A→B at […], 20 µM [1]: 0.02 ×10⁻⁶ cm/s; Papp B→A at […], 20 µM [2]: 0.11 ×10⁻⁶ cm/s; efflux ratio at […], 20 µM [11]: 6

Question: With `C[N+](C)(C)CCNC(=O)COc1ccc2nc(C3(NC(=O)C[C@H](N)Cc4cc(F)c(F)cc4F)CCS(=O)(=O)CC3)sc2c1.O=C(O)C(F)(F)F.O=C([O-])C(F)(F)F` as the molecule, how does the IC50 (Dipeptidyl peptidase 4) read?
Answer: 1.4 nM

Question: And the solubility kinetic [8]?
Answer: > 50 µM

Question: And the solubility kinetic [9]?
Answer: > 50 µM

Question: What about the solubility kinetic [10] of the same molecule?
Answer: > 50 µM

Question: And the Papp A→B at […], 20 µM [1]?
Answer: 0.02 ×10⁻⁶ cm/s

Question: What about the Papp B→A at […], 20 µM [2] of the same molecule?
Answer: 0.004 ×10⁻⁶ cm/s

Question: What about the efflux ratio at […], 20 µM [11] of the same molecule?
Answer: 0.2

Question: And the Stability [6]?
Answer: Stable

Question: And the Stability [7]?
Answer: Stable

Question: And the inhibition (Mus musculus [3])?
Answer: Active

Question: What about the inhibition (Mus musculus [4]) of the same molecule?
Answer: Active

Question: And the inhibition (Mus musculus [5])?
Answer: Active

Question: Which IC50 (Dipeptidyl peptidase 4) does the source give for `N[C@@H](CC(=O)NC1(c2nc3ccc(OCCCCCCCCCCCC(=O)NCCS(=O)(=O)O)cc3s2)CCS(=O)(=O)CC1)Cc1cc(F)c(F)cc1F` here?
Answer: 81.8 nM

Question: Which results are given for `N[C@@H](CC(=O)NC1(c2nc3ccc(OCCCCCC(=O)NC[C@H](O)[C@@H](O)[C@@H](O)[C@H](O)CO)cc3s2)CCS(=O)(=O)CC1)Cc1cc(F)c(F)cc1F.O=C(O)C(F)(F)F`?
Answer: IC50 (Dipeptidyl peptidase 4): 3.5 nM; solubility kinetic [8]: > 50 µM; solubility kinetic [9]: 20 to 50 µM; solubility kinetic [10]: 20 to 50 µM; Papp A→B at […], 20 µM [1]: 0.02 ×10⁻⁶ cm/s; Papp B→A at […], 20 µM [2]: 0.27 ×10⁻⁶ cm/s; efflux ratio at […], 20 µM [11]: 13

Question: Which IC50 (Dipeptidyl peptidase 4) does the source give for `N[C@@H](CC(=O)NC1(c2nc3ccc(OCCCCCCCCCCCC(=O)NC[C@H](O)[C@@H](O)[C@@H](O)[C@H](O)CO)cc3s2)CCS(=O)(=O)CC1)Cc1cc(F)c(F)cc1F` here?
Answer: 168 nM
